Reference: ChEMBL document CHEMBL5724801, “EUbOPEN Chemogenomics Library - Multiplex” (2024)
Several values for one entry are separate records, joined by “and”; a condition that tells them apart may be missing. Identical values can stand only once.

System: Fibroblast
Experiment: Multiplex assay against human fibroblast
Format: toxicity, cell-based
Procedure, shortened: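 On a CQ1 microscope at 37°C and 5% CO2, live cells were imaged after compound addition. They had been stained at seeding with Hoechst33342, BioTracker Green Microtubule Cytoskeleton Dye, MitoTracker Red and Annexin V Alexa Fluor 680. CellPathfinder machine-learning gating assigned cells to Hoechst high-intensity objects or normal cells, normal cells to healthy, pyknosed or fragmented nuclei, and pyknosed cells to mitotic or apoptotic. Tubulin, mitochondrial-mass and membrane-permeability phenotypes are per cents of healthy-nucleus cells.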

[1] = 12 h, 1 µM, compound concentration 1 uM
[2] = 12 h, 10 µM, compound concentration 10 uM
[3] = 24 h, 1 µM, compound concentration 1 uM
[4] = 24 h, 10 µM, compound concentration 10 uM
[5] = 48 h, 1 µM, compound concentration 1 uM
[6] = 48 h, 10 µM, compound concentration 10 uM

C=C(C)[C@H]1CN[C@H](C(=O)O)[C@H]1CC(=O)O [KAINIC ACID]
Population Fragmented Nuclei (%) [1]: 7.74% and 5.42%
Population Healthy Nuclei (%) [1]: 70.97% and 80.83%
Population Hoechst High Intensity Objects (%) [1]: 0%
Population Membrane Permeable-Phenotype (%) [1]: 7.27% and 2.58%
Population Mitochondria Different-Phenotype (%) [1]: 7.27% and 10.31%
Population Mitotic Cells (%) [1]: 93.94% and 72.73%
Population Normal (%) [1]: 100%
Population Pyknosed Nuclei (%) [1]: 21.29% and 13.75%
Population Tubulin-Different-Phenotype (%) [1]: 10% and 19.07%
Total Cell Count [1]: 155 and 240
Population Apoptotic (%) [2]: 8.57% and 22.92%
Population Fragmented Nuclei (%) [2]: 7.35% and 3.47%
Population Healthy Nuclei (%) [2]: 75.49% and 77.99%
Population Hoechst High Intensity Objects (%) [2]: 0%
Population Membrane Permeable-Phenotype (%) [2]: 5.19% and 2.97%
Population Mitochondria Different-Phenotype (%) [2]: 6.49% and 10.89%
Population Mitotic Cells (%) [2]: 91.43% and 77.08%
Population Normal (%) [2]: 100%
Population Pyknosed Nuclei (%) [2]: 17.16% and 18.53%
Population Tubulin-Different-Phenotype (%) [2]: 11.04% and 20.3%
Total Cell Count [2]: 204 and 259
Population Apoptotic (%) [3]: 13.51% and 31.58%
Population Fragmented Nuclei (%) [3]: 7.78% and 7.44%
Population Healthy Nuclei (%) [3]: 71.67% and 84.71%
Population Hoechst High Intensity Objects (%) [3]: 0%
Population Membrane Permeable-Phenotype (%) [3]: 3.88% and 1.46%
Population Mitochondria Different-Phenotype (%) [3]: 0.78% and 5.37%
Population Mitotic Cells (%) [3]: 86.49% and 68.42%
Population Normal (%) [3]: 100%
Population Pyknosed Nuclei (%) [3]: 20.56% and 7.85%
Total Cell Count [3]: 180 and 242
Population Apoptotic (%) [4]: 5.41% and 14.29%
Population Fragmented Nuclei (%) [4]: 8.53% and 4.49%
Population Healthy Nuclei (%) [4]: 73.93% and 85.02%
Population Hoechst High Intensity Objects (%) [4]: 0%
Population Membrane Permeable-Phenotype (%) [4]: 8.33% and 2.64%
Population Mitochondria Different-Phenotype (%) [4]: 4.49% and 3.52%
Population Mitotic Cells (%) [4]: 94.59% and 85.71%
Population Normal (%) [4]: 100%
Population Pyknosed Nuclei (%) [4]: 17.54% and 10.49%
Population Tubulin-Different-Phenotype (%) [4]: 17.31% and 18.5%
Total Cell Count [4]: 211 and 267
Population Apoptotic (%) [5]: 0% and 25%
Population Fragmented Nuclei (%) [5]: 7.94% and 4.31%
Population Healthy Nuclei (%) [5]: 88.89% and 87.84%
Population Hoechst High Intensity Objects (%) [5]: 0%
Population Membrane Permeable-Phenotype (%) [5]: 0.6% and 1.34%
Population Mitochondria Different-Phenotype (%) [5]: 15.48% and 5.36%
Population Mitotic Cells (%) [5]: 100% and 75%
Population Normal (%) [5]: 100%
Population Pyknosed Nuclei (%) [5]: 3.17% and 7.84%
Total Cell Count [5]: 189 and 255
Population Apoptotic (%) [6]: 36.36% and 23.53%
Population Fragmented Nuclei (%) [6]: 9.7% and 6.92%
Population Healthy Nuclei (%) [6]: 85.65% and 86.54%
Population Hoechst High Intensity Objects (%) [6]: 0%
Population Membrane Permeable-Phenotype (%) [6]: 2.96% and 2.22%
Population Mitotic Cells (%) [6]: 63.64% and 76.47%
Population Normal (%) [6]: 100%
Population Pyknosed Nuclei (%) [6]: 4.64% and 6.54%
Total Cell Count [6]: 237 and 260

CCCCCCNC(=O)Nc1ccc(S(=O)(=O)Nc2ccc(CCNC[C@H](O)COc3ccc(O)cc3)cc2)cc1 [L-755507]
Population Apoptotic (%) [1]: 40% and 46%
Population Fragmented Nuclei (%) [1]: 27% and 21%
Population Healthy Nuclei (%) [1]: 59%
Population Hoechst High Intensity Objects (%) [1]: 1% and 3%
Population Membrane Permeable-Phenotype (%) [1]: 3%
Population Mitochondria Different-Phenotype (%) [1]: 6% and 3%
Population Mitotic Cells (%) [1]: 60% and 53%
Population Normal (%) [1]: 98% and 96%
Population Pyknosed Nuclei (%) [1]: 12% and 19%
Population Tubulin-Different-Phenotype (%) [1]: 34% and 36%
Total Cell Count [1]: 198 and 160
Population Apoptotic (%) [2]: 45% and 42%
Population Fragmented Nuclei (%) [2]: 17% and 34%
Population Healthy Nuclei (%) [2]: 72% and 48%
Population Hoechst High Intensity Objects (%) [2]: 5%
Population Membrane Permeable-Phenotype (%) [2]: 0% and 1%
Population Mitochondria Different-Phenotype (%) [2]: 10% and 19%
Population Mitotic Cells (%) [2]: 54% and 57%
Population Normal (%) [2]: 94%
Population Pyknosed Nuclei (%) [2]: 10% and 17%
Population Tubulin-Different-Phenotype (%) [2]: 47% and 64%
Total Cell Count [2]: 218 and 172
Population Apoptotic (%) [3]: 31% and 39%
Population Fragmented Nuclei (%) [3]: 26%
Population Healthy Nuclei (%) [3]: 63% and 59%
Population Hoechst High Intensity Objects (%) [3]: 1% and 2%
Population Membrane Permeable-Phenotype (%) [3]: 0% and 3%
Population Mitochondria Different-Phenotype (%) [3]: 3% and 12%
Population Mitotic Cells (%) [3]: 68% and 60%
Population Normal (%) [3]: 98% and 97%
Population Pyknosed Nuclei (%) [3]: 9% and 13%
Population Tubulin-Different-Phenotype (%) [3]: 27% and 44%
Total Cell Count [3]: 196 and 176
Population Apoptotic (%) [4]: 72% and 50%
Population Fragmented Nuclei (%) [4]: 21% and 38%
Population Healthy Nuclei (%) [4]: 70% and 51%
Population Hoechst High Intensity Objects (%) [4]: 8% and 4%
Population Membrane Permeable-Phenotype (%) [4]: 0% and 3%
Population Mitochondria Different-Phenotype (%) [4]: 8% and 19%
Population Mitotic Cells (%) [4]: 27% and 50%
Population Normal (%) [4]: 91% and 95%
Population Pyknosed Nuclei (%) [4]: 8% and 9%
Population Tubulin-Different-Phenotype (%) [4]: 38% and 65%
Total Cell Count [4]: 232 and 168
Population Apoptotic (%) [5]: 62% and 53%
Population Fragmented Nuclei (%) [5]: 28% and 33%
Population Healthy Nuclei (%) [5]: 63% and 58%
Population Hoechst High Intensity Objects (%) [5]: 3% and 4%
Population Membrane Permeable-Phenotype (%) [5]: 0% and 1%
Population Mitochondria Different-Phenotype (%) [5]: 4% and 6%
Population Mitotic Cells (%) [5]: 37% and 46%
Population Normal (%) [5]: 96% and 95%
Population Pyknosed Nuclei (%) [5]: 8%
Population Tubulin-Different-Phenotype (%) [5]: 31% and 33%
Total Cell Count [5]: 201 and 170
Population Apoptotic (%) [6]: 79% and 71%
Population Fragmented Nuclei (%) [6]: 19% and 42%
Population Healthy Nuclei (%) [6]: 69% and 53%
Population Hoechst High Intensity Objects (%) [6]: 6% and 3%
Population Membrane Permeable-Phenotype (%) [6]: 1% and 5%
Population Mitochondria Different-Phenotype (%) [6]: 8% and 11%
Population Mitotic Cells (%) [6]: 20% and 28%
Population Normal (%) [6]: 93% and 96%
Population Pyknosed Nuclei (%) [6]: 10% and 3%
Population Tubulin-Different-Phenotype (%) [6]: 49% and 55%
Total Cell Count [6]: 240 and 184

CN1CCN2c3ncccc3Cc3ccccc3C2C1 (stereo not given) [MIRTAZAPINE]
Population Apoptotic (%) [1]: 44% and 33%
Population Fragmented Nuclei (%) [1]: 10% and 24%
Population Healthy Nuclei (%) [1]: 77% and 47%
Population Hoechst High Intensity Objects (%) [1]: 3%
Population Membrane Permeable-Phenotype (%) [1]: 0% and 4%
Population Mitochondria Different-Phenotype (%) [1]: 6% and 5%
Population Mitotic Cells (%) [1]: 56% and 66%
Population Normal (%) [1]: 96%
Population Pyknosed Nuclei (%) [1]: 12% and 27%
Population Tubulin-Different-Phenotype (%) [1]: 24% and 45%
Total Cell Count [1]: 213 and 156
Population Apoptotic (%) [2]: 44% and 28%
Population Fragmented Nuclei (%) [2]: 19% and 27%
Population Healthy Nuclei (%) [2]: 69% and 40%
Population Hoechst High Intensity Objects (%) [2]: 1% and 6%
Population Membrane Permeable-Phenotype (%) [2]: 0% and 16%
Population Mitochondria Different-Phenotype (%) [2]: 8% and 7%
Population Mitotic Cells (%) [2]: 55% and 71%
Population Normal (%) [2]: 98% and 93%
Population Tubulin-Different-Phenotype (%) [2]: 30% and 60%
Total Cell Count [2]: 168 and 140
Population Apoptotic (%) [3]: 47% and 48%
Population Healthy Nuclei (%) [3]: 82% and 50%
Population Hoechst High Intensity Objects (%) [3]: 5% and 0%
Population Membrane Permeable-Phenotype (%) [3]: 0% and 10%
Population Mitochondria Different-Phenotype (%) [3]: 5% and 10%
Population Mitotic Cells (%) [3]: 52% and 51%
Population Normal (%) [3]: 94% and 99%
Population Pyknosed Nuclei (%) [3]: 10% and 23%
Population Tubulin-Different-Phenotype (%) [3]: 31% and 36%
Total Cell Count [3]: 201 and 153
Population Apoptotic (%) [4]: 50% and 46%
Population Fragmented Nuclei (%) [4]: 19% and 29%
Population Healthy Nuclei (%) [4]: 72% and 46%
Population Hoechst High Intensity Objects (%) [4]: 4% and 5%
Population Membrane Permeable-Phenotype (%) [4]: 0% and 15%
Population Mitochondria Different-Phenotype (%) [4]: 9% and 1%
Population Mitotic Cells (%) [4]: 50% and 53%
Population Normal (%) [4]: 95% and 94%
Population Tubulin-Different-Phenotype (%) [4]: 30% and 68%
Total Cell Count [4]: 186 and 136
Population Apoptotic (%) [5]: 60% and 50%
Population Fragmented Nuclei (%) [5]: 15% and 36%
Population Healthy Nuclei (%) [5]: 73% and 45%
Population Hoechst High Intensity Objects (%) [5]: 7% and 2%
Population Membrane Permeable-Phenotype (%) [5]: 0% and 11%
Population Mitochondria Different-Phenotype (%) [5]: 4% and 12%
Population Mitotic Cells (%) [5]: 39% and 50%
Population Normal (%) [5]: 92% and 97%
Population Pyknosed Nuclei (%) [5]: 11% and 17%
Population Tubulin-Different-Phenotype (%) [5]: 31% and 56%
Total Cell Count [5]: 213 and 161
Population Apoptotic (%) [6]: 66% and 33%
Population Fragmented Nuclei (%) [6]: 17% and 46%
Population Healthy Nuclei (%) [6]: 73% and 41%
Population Hoechst High Intensity Objects (%) [6]: 5% and 2%
Population Membrane Permeable-Phenotype (%) [6]: 0% and 8%
Population Mitochondria Different-Phenotype (%) [6]: 9% and 2%
Population Mitotic Cells (%) [6]: 33% and 66%
Population Normal (%) [6]: 94% and 97%
Population Pyknosed Nuclei (%) [6]: 9% and 12%
Population Tubulin-Different-Phenotype (%) [6]: 36% and 60%
Total Cell Count [6]: 176 and 120
